Laboratory results published in ChEMBL document CHEMBL3526015, “Metabolism of the c-Fos/activator protein-1 inhibitor T-5224 by multiple human UDP-glucuronosyltransferase isoforms” (Drug Metab Dispos, 2011).

Assays:
Type in all cases: ADME
[1] = substrate: O=C(O)CCc1cc(C(=O)c2ccc(OC3CCCC3)cc2O)ccc1OCc1ccc2c(O)noc2c1; experiment: Drug metabolism assessed as Kcat to Km ratio for human UGT1A3-mediated T-5224 acyl O-glucuronide formation per mg protein after 10 to 60 mins in presence of UDP-glucuronic acid by HPLC method
Procedure, shortened: (§1)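 Kinetics used recombinant UGT1A1, 1A3 or 1A8 (0.1 mg protein/mL) with T-5224 at 1–50 μM, 2 mM UDPGA and 60 min at 37°C, in triplicate. G2/G3 were measured by HPLC at 290 nm and fitted to a substrate-inhibition model (Vmax, Km, Ksi). UGT content was quantified by immunoblot, and kcat = Vmax/E0 was derived from it.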

[2] = substrate: O=C(O)CCc1cc(C(=O)c2ccc(OC3CCCC3)cc2O)ccc1OCc1ccc2c(O)noc2c1; experiment: Drug metabolism assessed as human UGT1A3-mediated T-5224 hydroxyl O-glucuronide formation after 10 to 60 mins in presence of UDP-glucuronic acid by HPLC method; procedure, shortened: as §1
[3] = substrate: O=C(O)CCc1cc(C(=O)c2ccc(OC3CCCC3)cc2O)ccc1OCc1ccc2c(O)noc2c1; experiment: Drug metabolism assessed as human UGT1A3-mediated T-5224 acyl O-glucuronide formation after 10 to 60 mins in presence of UDP-glucuronic acid by HPLC method; procedure, shortened: as §1
[4] = substrate: O=C(O)CCc1cc(C(=O)c2ccc(OC3CCCC3)cc2O)ccc1OCc1ccc2c(O)noc2c1; experiment: Drug metabolism assessed as Kcat to Km ratio for human UGT1A3-mediated T-5224 hydroxyl O-glucuronide formation per mg protein after 10 to 60 mins in presence of UDP-glucuronic acid by HPLC method; procedure, shortened: as §1
[5] = substrate: O=C(O)CCc1cc(C(=O)c2ccc(OC3CCCC3)cc2O)ccc1OCc1ccc2c(O)noc2c1; experiment: Drug metabolism assessed as human UGT1A8-mediated T-5224 hydroxyl O-glucuronide formation after 10 to 60 mins in presence of UDP-glucuronic acid by HPLC method; procedure, shortened: as §1

Protein | kcat/Km [1] [M⁻¹ s⁻¹] | Km [2] [µM] | kcat [2] [s⁻¹] | Km [3] [µM] | kcat [3] [s⁻¹] | kcat/Km [4] [M⁻¹ s⁻¹] | Km [5] [µM] | Vmax [5] [µmol/min] | kcat [5] [s⁻¹] | kcat/Km [5] [M⁻¹ s⁻¹]
UDP-glucuronosyltransferase 1A3 (Homo sapiens) (protein) MATGLQVPLPWLATGLLLLLSVQPWAESGKVLVVPIDGSHWLSMREVLRELHARGHQAVVLTPEVNMHIKEENFFTLTTYAISWTQDEFDRHVLGHTQLYFETEHFLKKFFRSMAMLNNMSLVYHRSCVELLHNEALIRHLNATSFDVVLTDPVNLCAAVLAKYLSIPTVFFLRNIPCDLDFKGTQCPNPSSYIPRLLTTNSDHMTFMQRVKNMLYPLALSYICHAFSAPYASLASELFQREVSVVDILSHASVWLFRGDFVMDYPRPIMPNMVFIGGINCANRKPLSQEFEAYINASGEHGIVVFSLGSMVSEIPEKKAMAIADALGKIPQTVLWRYTGTRPSNLANNTILVKWLPQNDLLGHPMTRAFITHAGSHGVYESICNGVPMVMMPLFGDQMDNAKRMETKGAGVTLNVLEMTSEDLENALKAVINDKSYKENIMRLSSLHKDRPVEPLDLAVFWVEFVMRHKGAPHLRPAAHDLTWYQYHSLDVIGFLLAVVLTVAFITFKCCAYGYRKCLGKKGRVKKAHKSKTH | 252 | 17.9 | 0.0138 | 7.21 | 0.00182 | 774 |  |  |  | 
UDP-glucuronosyltransferase 1A8 (Homo sapiens) (protein) MARTGWTSPIPLCVSLLLTCGFAEAGKLLVVPMDGSHWFTMQSVVEKLILRGHEVVVVMPEVSWQLGKSLNCTVKTYSTSYTLEDLDREFMDFADAQWKAQVRSLFSLFLSSSNGFFNLFFSHCRSLFNDRKLVEYLKESSFDAVFLDPFDACGLIVAKYFSLPSVVFARGIACHYLEEGAQCPAPLSYVPRILLGFSDAMTFKERVRNHIMHLEEHLFCQYFSKNALEIASEILQTPVTAYDLYSHTSIWLLRTDFVLDYPKPVMPNMIFIGGINCHQGKPLPMEFEAYINASGEHGIVVFSLGSMVSEIPEKKAMAIADALGKIPQTVLWRYTGTRPSNLANNTILVKWLPQNDLLGHPMTRAFITHAGSHGVYESICNGVPMVMMPLFGDQMDNAKRMETKGAGVTLNVLEMTSEDLENALKAVINDKSYKENIMRLSSLHKDRPVEPLDLAVFWVEFVMRHKGAPHLRPAAHDLTWYQYHSLDVIGFLLAVVLTVAFITFKCCAYGYRKCLGKKGRVKKAHKSKTH |  |  |  |  |  |  | 6.05 | 0.000206 | 0.00184 | 303
